Data from ChEMBL document CHEMBL4138126, “Synthesis, antiproliferative, anti-tubulin activity, and docking study of new 1,2,4-triazoles as potential combretastatin analogues” (Eur J Med Chem, 2017).

Columns and labels:
HepG2 [1] = test: Cytotoxicity in human HepG2 cells assessed as reduction in cell viability incubated for 48 hrs by MTT assay; type: functional, cell-based; details: HepG2, 48 h
How it was run: (§1)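 HepG2 and HL60 (ATCC) grown in DMEM with 10% FBS, 2 mM L-glutamine, penicillin/streptomycin, amphotericin B at 37 °C, 5% CO2. Samples dissolved in DMSO, diluted thousandfold in assay. Cells seeded in serum-free medium, treated with serial concentrations 48 h; MTT 4 h, formazan dissolved in acidified isopropanol, A570. Triplicates averaged; viability relative to untreated/vehicle control.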

HL-60 = test: Cytotoxicity in human HL60 cells assessed as reduction in cell viability incubated for 48 hrs by MTT assay; type: functional, cell-based; details: HL-60, 48 h; how it was run: as §1
HepG2 [2] = test: Inhibition of beta tubulin polymerisation in human HepG2 cells incubated for 2 hrs using TMB substrate by ELISA relative to untreated control; type: cell-based; set-up: concentration or dose not given beside the values; details: dose or concentration not given here
[3] = Inhibition of beta tubulin polymerisation in human HepG2 cells incubated for 2 hrs using TMB substrate by ELISA; type: cell-based; details: HepG2, 2 h

COc1cccc(-n2nc(C(=O)Nc3ccccc3OC)nc2-c2cc(OC)c(OC)c(OC)c2)c1
IC50 (HepG2 [1]): 29.9 µM
IC50 (HL-60): 29.9 µM

CCOc1ccc(NC(=O)c2nc(-c3cc(OC)c(OC)c(OC)c3)n(-c3cccc(OC)c3)n2)cc1
IC50 (HepG2 [1]): 8.75 µM
IC50 (HL-60): 14.5 µM

COc1cccc(-n2nc(C(=O)Nc3cc(OC)c(OC)c(OC)c3)nc2-c2cc(OC)c(OC)c(OC)c2)c1
IC50 (HepG2 [1]): 8.51 µM
IC50 (HL-60): 6.02 µM

COc1cccc(NC(=O)c2nc(-c3cc(OC)c(OC)c(OC)c3)n(-c3cccc(OC)c3)n2)c1
IC50 (HepG2 [1]): 15.3 µM
IC50 (HL-60): 15.3 µM

COc1cccc(-n2nc(C(=O)Nc3cc(F)cc(F)c3)nc2-c2cc(OC)c(OC)c(OC)c2)c1
IC50 (HepG2 [1]): 1.38 µM
IC50 (HL-60): 54.2 µM
inhibition (HepG2 [2]): 65.2%
IC50 [3]: 1.3 µM

COc1cccc(CNC(=O)c2nc(-c3cc(OC)c(OC)c(OC)c3)n(-c3cccc(OC)c3)n2)c1
IC50 (HepG2 [1]): 0.9 µM
IC50 (HL-60): > 100 µM

COc1cccc(-n2nc(C(=O)Nc3ccc(F)c(F)c3F)nc2-c2cc(OC)c(OC)c(OC)c2)c1
IC50 (HepG2 [1]): 16.3 µM
IC50 (HL-60): 27.2 µM

COc1cccc(-n2nc(C(=O)Nc3ccc(F)c(F)c3)nc2-c2cc(OC)c(OC)c(OC)c2)c1
IC50 (HepG2 [1]): 11 µM
IC50 (HL-60): 31.3 µM

CCOc1ccc(NC(=O)c2nc(-c3cc(OC)c(OC)c(OC)c3)n(-c3ccc(OCC)cc3)n2)cc1
IC50 (HepG2 [1]): 29.8 µM
IC50 (HL-60): 6 µM

CCOc1ccc(-n2nc(C(=O)Nc3ccc(OC)c(OC)c3)nc2-c2cc(OC)c(OC)c(OC)c2)cc1
IC50 (HepG2 [1]): 32.8 µM
IC50 (HL-60): 4.3 µM

COc1cccc(-n2nc(C(=O)Nc3ccc(OC)c(OC)c3)nc2-c2cc(OC)c(OC)c(OC)c2)c1
IC50 (HepG2 [1]): 32.5 µM
IC50 (HL-60): 14.2 µM

COc1ccc(/C=C\c2cc(OC)c(OC)c(OC)c2)cc1O [COMBRETASTATIN A4]
IC50 (HepG2 [1]): 2.41 µM
IC50 (HL-60): 0.56 µM
inhibition (HepG2 [2]): 72.3%
IC50 [3]: 2.4 µM
